B2AR ag: activates human beta-2 adrenergic receptor causing internalization. P07550. Am2.2-beta2AR cells, FAP receptor internalization, flow cytometry. response, % (concentration not given with the values). 340,000 tested, 0.43% active. AID 504454;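 active = response above a set limit, near 3 SD of response in nonfluorescent compounds, cut at about 42% in these data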
H9c2 TAG inh: reduces triacylglycerol accumulation in H9c2 cells; Nile Red lipid (TAG) fluorescence; cells loaded with 200 µM oleic acid; inhibition, % at 12.5 µM; 230,000 tested, 0.66% active; AID 651582;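 active = pattern-corrected inhibition of lipid staining of at least 50% with the nuclear-stain viability signal not falling by more than 50%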;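 also: 0% = DMSO wells and 100% = triacsin C control wells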
GRK2 inh: blocks RNA aptamer binding to human GRK2. P25098. bead flow cytometry, FAM-aptamer displacement from GRK2. inhibition of aptamer binding, % at 10 µM. 330,000 tested, 0.59% active;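 active = inhibition of aptamer binding above 40%, roughly 3 SD of noise, on plates passing a quality check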;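 also: median bead fluorescence of bound FAM aptamer so fluorescent compounds give negative values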
Target sequence (P25098 whole entry, looked up): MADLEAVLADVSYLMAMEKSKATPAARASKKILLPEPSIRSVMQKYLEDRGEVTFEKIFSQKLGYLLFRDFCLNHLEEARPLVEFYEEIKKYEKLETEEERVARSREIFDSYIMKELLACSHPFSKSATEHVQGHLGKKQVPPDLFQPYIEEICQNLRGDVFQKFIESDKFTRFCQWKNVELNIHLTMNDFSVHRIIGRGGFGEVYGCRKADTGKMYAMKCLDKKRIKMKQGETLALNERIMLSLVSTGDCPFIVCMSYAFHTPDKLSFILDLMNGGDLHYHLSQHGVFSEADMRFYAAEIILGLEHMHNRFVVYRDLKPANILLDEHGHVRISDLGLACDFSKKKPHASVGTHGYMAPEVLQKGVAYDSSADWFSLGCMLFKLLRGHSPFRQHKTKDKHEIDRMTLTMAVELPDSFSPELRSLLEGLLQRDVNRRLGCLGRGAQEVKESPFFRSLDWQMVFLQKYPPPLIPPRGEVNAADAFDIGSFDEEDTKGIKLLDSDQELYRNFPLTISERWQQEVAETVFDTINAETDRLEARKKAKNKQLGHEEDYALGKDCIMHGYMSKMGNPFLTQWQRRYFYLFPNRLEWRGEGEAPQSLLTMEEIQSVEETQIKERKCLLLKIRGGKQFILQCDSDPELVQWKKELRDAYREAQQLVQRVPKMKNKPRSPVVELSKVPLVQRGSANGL
NTR1 agonist: agonists of human neurotensin receptor NTR1; P30989; NTR1-U2OS beta-arrestin-GFP spot imaging, agonist mode; activation, % at 20 µM; 330,000 tested, 0.17% active; AID 493036;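 active = activation at or above 40% of the spot to cytoplasm intensity ratio, with at least 20 cells analyzed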;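 also: 0% = DMSO without peptide and 100% = 100 nM NTR1 peptide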
Lipid droplet: modulators of hepatic lipid droplet formation; AML12 mouse hepatocytes, oleate lipid droplets, BODIPY imaging; inhibition, % at 6.5 µM; 240,000 tested, 0.4% active; AID 1656;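 active = lipid droplet intensity inhibited by at least 50%, with more than 500 cells counted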
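Assay system: AML12 mouse liver cells | Compound dosing: One dose, 6.5 µM compound | Read-out basis: Droplet intensity reduction, % inhibition | Measured by: Fluorescence imaging, 20x objective, two fields per well | Schedule: Overnight treatment with compound plus oleate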
Arr AP2 block: human beta-arrestin and AP2 interaction inhibition | FITC-arrestin peptide / GST-AP2 beads, flow cytometry; AP2 beta2 appendage carries R879A mutation | inhibition, % at 10 µM | 340,000 tested, 0.31% active;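 active = inhibition above a set limit, near 3 SD of compounds lacking own fluorescence, cut at about 54% in these data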;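 also: plate controls were DMSO wells for no effect and 5 µM unlabelled arrestin peptide for full effect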
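System: GST-AP2 R879A glutathione beads | Also added: FITC-arrestin peptide, 50 nM | Times: 12 min plus 1 h, RT | Signal: Bead flow cytometry, FITC channel | Buffer or medium: PBS with 0.05% Tween 20 and 0.1% BSA | Read-out basis: Percent drop in bead-associated FITC signal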
Arr AP2 CP1: blocks beta-arrestin peptide binding to human AP2 | shares compounds with Arr AP2 block | GST-AP2 beads, FITC arrestin peptide binding, flow cytometry; GST-fused beta2-adaptin appendage, R879A mutant | inhibition, % at 10 µM | 1,300 tested, 2% active;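 active = inhibition above a set limit, roughly 3 SD of non-fluorescent compound noise, cut at about 38% in these data; inactive = inhibition at or below that limit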;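 also: loss of bead fluorescence from 50 nM FITC arrestin peptide bound to appendage; 0% = negative control wells and 100% = excess unlabelled arrestin peptide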
GST-FITC bead: GST-GSH bead binding interference, counter-screen; shares compounds with Arr AP2 block; GST-fluorescein binding to GSH beads, fluorescence; inhibition, % at 10 µM; 1,300 tested, 2% active;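 active = inhibition above 50%, about 3 SD of the inhibition seen with non-fluorescent compounds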;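 also: fluorescein maleimide labelled GST captured on 4 micron glutathione beads; higher means more loss of bead fluorescence from quenching or blocked binding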
Active calls of the source: *; x = not tested or not shown. Compounds with a hit are over-represented: about 2% of the library has one in this group of screens.

SMILES	B2AR ag	H9c2 TAG inh	GRK2 inh	NTR1 agonist	Lipid droplet	Arr AP2 block	Arr AP2 CP1	GST-FITC bead
CCOC(=O)C1CCN(c2cc3c(cc2NC(=O)c2ccccc2Cl)n(C)c(=O)n3C)CC1	2.7	x	0.0	7.6	-20.2	-6.4	-4.1	1.1
Cc1ccc(C(O)P(=O)(OC2CCCCC2)OC2CCCCC2)cc1 (configuration not stated)	0.5	x	0.0	3.1	-45.7	-4.4	x	x
CNC(=O)c1cc(S(=O)(=O)N2CC(C)OC(C)C2)ccc1N1CCCCC1 (configuration not stated)	1.9	4.2	x	-0.1	-5.7	16.4	-0.3	-14.7
CCN1CCN(CCNC(=O)c2ccc(/C=C3/Sc4ccccc4N(Cc4ccccc4C)C3=O)cc2)CC1	31.7	11.8	x	x	-21.4	0.1	x	x
O=C(CN1C(=O)COc2ccc(Cl)cc21)N1CCCCC1	6.9	4.8	0.0	0.1	-4.1	55.2*	1.6	-6.4
O=C(NC1=NCCS1)c1ccc(Cl)c(S(=O)(=O)N2CCOCC2)c1	3.0	3.3	3.0	0.3	10.2	56.5*	-0.8	-13.5
O=C(CCSCCC(=O)Nc1c(F)c(F)c(F)c(F)c1F)Nc1c(F)c(F)c(F)c(F)c1F	3.4	8.1	0.0	0.0	11.7	58.1*	-7.8	-3.9
O=C1NC(=S)N/C1=C/C=C/c1ccccc1	0.4	x	0.0	-0.1	-0.5	106.0*	-9.5	1.8
CCOc1ccc(-n2nc(C(=O)NCCOC)c3ccccc3c2=O)cc1	-10.0	10.5	0.0	-0.2	14.1	1.5	x	x
Cc1ccc(OCCC(=O)OCC(=O)Nc2ccc3c(c2)OCO3)cc1	1.2	-9.9	6.0	0.7	x	27.0	x	x
O=C(OC1CCOC1=O)c1cccc(S(=O)(=O)Nc2cccc(Cl)c2)c1 (configuration not stated)	15.9	x	3.0	-1.0	-8.1	62.7*	-10.1	-4.2
Cc1ccc(CN2C(=O)CCC2C(=O)NCCN2CCOCC2)cc1 (configuration not stated)	1.1	-21.2	2.0	1.4	x	6.0	-9.7	-4.5
CCc1ccc(CCC(=O)Nc2ccc(Cl)cc2)o1	-8.2	x	0.0	0.4	-0.3	39.2	x	x
CCOC(=O)C1CCN(c2cc3c(cc2NC(=O)c2ccccc2OCC)n(C)c(=O)n3C)CC1	27.2	x	1.0	4.7	0.0	10.3	6.1	-3.6
COc1cc(OC)c2cc(C(=O)N[C@H](C(=O)N3CCC[C@H]3C(=O)O)C(C)C)n(C)c2c1	-3.1	x	2.0	5.5	x	2.0	x	x
Cn1c(C(=O)NCCCN2CCN(c3ccccc3F)CC2)cc2c(=O)[nH]c3ccccc3c21	-0.5	-11.2	34.0	0.0	x	-2.1	x	x
CCC(=O)Nc1ccc(C(=O)c2ccccc2)cc1	-9.0	-2.7	2.0	1.1	x	84.2*	-0.9	-12.6
CSCCC(NS(=O)(=O)c1ccccc1F)C(=O)NCC(C)(C)N1CCOCC1 (configuration not stated)	4.1	-11.4	0.0	-0.6	x	55.8*	4.2	0.9
COc1ccc(NC(=O)C[C@H]2C(=O)N(c3ccc(Br)cc3)C[C@@H]2C)cc1	x	2.1	x	x	x	x	x	x
O=C(O)C1CC(c2ccccc2)=Nc2ccccc2S1 (configuration not stated)	-4.1	-19.2	3.0	2.9	6.1	-5.3	x	x
COc1ccc(-c2nn(CC(=O)Nc3ccc(Cl)c(Cl)c3)c(=O)c3ccccc23)cc1	-4.5	-45.2	1.0	-0.9	x	-15.1	x	x
Cc1ccc(N2C(=O)NC(NC(=O)C(C)(C)C)(C(F)(F)F)C2=O)cc1C (configuration not stated)	-0.4	1.4	0.0	1.5	-4.0	55.8*	-1.8	1.9
COc1ccc(NC(=O)N(CCN2CCCC2)Cc2cc3cc(OC)c(OC)cc3[nH]c2=O)cc1	2.6	11.7	0.0	-0.1	x	86.5*	4.7	-8.2
Cc1ccc(NC(=O)Cn2ncn3c(cc4ccccc43)c2=O)cc1F	-6.2	x	0.0	2.1	-10.2	66.2*	0.2	-3.7
COc1ccc(NC(=O)CN2C(=O)NC3(CCCC3)C2=O)cc1OC	0.0	x	4.0	1.0	5.8	-10.4	x	x
SMILES	B2AR ag	H9c2 TAG inh	GRK2 inh	NTR1 agonist	Lipid droplet	Arr AP2 block	Arr AP2 CP1	GST-FITC bead
Nc1cc(=O)[nH]c(SCC(=O)Nc2ccc(N3CCOCC3)cc2)n1	-5.6	-8.2	4.0	-0.7	x	4.4	x	x
Cc1ccccc1-c1nc(S(=O)(=O)c2ccccc2)c(N2CCCC2)o1	-1.7	-70.1	3.0	-0.1	x	26.6	x	x
CCOc1cc(/C=C2\C(=O)ON=C2c2ccccc2)ccc1OC	11.7	x	0.0	16.3	-4.8	0.6	x	x
COc1ccc(CCN2C(=O)CSC2=Nc2ccc(C)cc2C)cc1OC	1.2	1.8	0.0	5.5	5.8	9.8	x	x
c1coc(Cn2c(SCc3nc4ccccc4[nH]3)nnc2-c2cccs2)c1	-7.3	x	0.0	-0.5	x	-8.0	x	x
COc1ccccc1OCCNC(=O)c1ccc(C)c(S(=O)(=O)N2CCOCC2)c1	0.3	0.3	31.0	-0.6	x	5.0	x	x
CN1c2ccccc2N(C)C1(C)c1ccccc1	4.7	x	5.0	x	-1.6	67.0*	61.6*	25.6
CC(C)NC(=O)N(C)C[C@H]1OCCCC[C@H](C)Oc2ccc(NS(=O)(=O)c3ccccc3)cc2C(=O)N([C@H](C)CO)C[C@H]1C	x	12.1	x	x	x	x	x	x
COc1ccc(NS(=O)(=O)c2cccc(C(=O)NCC3(N4CCCCC4)CCCCC3)c2)cc1	12.0	-7.5	0.0	-0.8	x	-18.7	11.6	5.9
C=CCNC(=O)c1onc(CSc2ccccn2)c1C(=O)NCC=C	8.5	3.4	1.0	2.6	x	17.3	x	x
NC(=O)CSc1nc2c(c(=O)n1-c1ccccc1)C1(CCCCC1)Cc1ccccc1-2	-7.7	6.9	1.0	13.1	1.6	62.7*	-9.9	-5.5
O=C(C[C@H]1C[C@H](C(=O)N2CCCCC2)[C@@]2(CCc3ccccc3)c3[nH]c4cc(-c5ccco5)ccc4c3CCN2C1=O)NCCC1=CCCCC1	1.7	15.9	3.0	3.3	x	57.2*	-2.8	-5.7
Cc1ccc(NC(=O)c2ccc(CSc3nnc(-c4ccncc4)n3C)cc2)cc1	0.0	10.0	0.0	0.5	x	85.1*	2.5	7.5
CCC(=O)Nc1ccc(NC(=S)Nc2ccccc2)cc1	0.7	x	4.0	0.1	2.2	-5.1	x	x
CCCCn1c(N)c(N(CC)C(=O)c2cc(CC)c(C)s2)c(=O)[nH]c1=O	0.5	7.7	0.0	0.9	x	24.1	x	x

Source: PubChem (several laboratories)
